An excerpt weighted towards active compounds, which were near 3.5% of everything screened.
MrgX1 ag = human MrgX1 receptor agonism, primary screen. actives 0.44% (n = 310,000). B-score at 10 µM. Q96LB2. MrgX1-HEK293 cells, Fluo-4 calcium fluorescence, agonist mode; hits give high values. AID 588627;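 active = calcium response B-score plate-corrected fluorescence ratio at least 3 library SD, with starting fluorescence B-score inside 5 SD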
Target sequence (Q96LB2 whole entry, looked up): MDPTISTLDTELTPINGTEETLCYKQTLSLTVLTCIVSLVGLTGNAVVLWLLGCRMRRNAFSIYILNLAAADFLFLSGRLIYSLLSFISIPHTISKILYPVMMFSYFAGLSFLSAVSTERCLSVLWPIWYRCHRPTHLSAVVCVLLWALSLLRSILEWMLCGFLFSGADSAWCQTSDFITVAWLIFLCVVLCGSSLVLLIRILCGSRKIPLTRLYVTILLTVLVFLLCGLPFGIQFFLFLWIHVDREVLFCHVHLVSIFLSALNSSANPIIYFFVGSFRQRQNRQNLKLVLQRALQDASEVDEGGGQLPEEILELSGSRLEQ
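Material: MrgX1-expressing HEK293 cells / Dosing: compound as first of three additions / Incubation: overnight seeding, then 1 h dark dye loading / Signal: Fluo-4 NW calcium fluorescence / Evaluation: B-scored fluorescence response ratio / Benchmarks: positive and negative control wells on each plate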
RGS4 pot = potentiators or activators of RGS4 | HEK293 M3R/inducible RGS4, carbachol calcium flux Fluo4; hits give low values | B-score at 10 µM | actives 0.92% (n = 310,000) | AID 463111;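 active = B-score of the integrated calcium signal more than 4 SD below the library mean, with starting fluorescence not abnormally high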;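 note: negative B-score means reduced calcium response which marks RGS4 activation or potentiation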
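Detection: kinetic calcium fluorescence imaging with Fluo4-AM dye, 2 µM / Material: HEK293 cells with stable M3R and inducible RGS4 / Schedule: recording 10 s baseline at 1 Hz, 100 s post-agonist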
MrgX1 antag = human MrgX1 receptor antagonism, primary screen. actives 1.3% (n = 310,000). AID 588676. MRGX1-HEK293 calcium flux, Fluo-4, BAM8-22 antagonism; hits give low values. B-score at 10 µM;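 active = calcium-response B-score plate-corrected more than 3 library SD below zero, starting fluorescence within 5 deviations, no agonist response on first addition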;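 note: peak minus trough fluorescence over baseline after final BAM8-22 challenge near maximal dose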
RGS4 inh = inhibitors of human RGS4; P49798; HEK293 M3R/RGS4 inducible, Fluo-4 calcium flux; hits give high values; triggered by carbachol at its EC20; B-score at 10 µM; actives 0.45% (n = 310,000); AID 463165;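 active = B-score, a plate-corrected calcium signal, over three deviations above library mean, with baseline fluorescence within five deviations of library mean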;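 note: RGS4 expression induced by doxycycline in cells with stable M3 receptor; B-score is computed from the integrated fluorescence ratio over baseline after carbachol; higher B-score means a larger calcium signal and so more RGS4 inhibition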
Target sequence (P49798 whole entry, looked up): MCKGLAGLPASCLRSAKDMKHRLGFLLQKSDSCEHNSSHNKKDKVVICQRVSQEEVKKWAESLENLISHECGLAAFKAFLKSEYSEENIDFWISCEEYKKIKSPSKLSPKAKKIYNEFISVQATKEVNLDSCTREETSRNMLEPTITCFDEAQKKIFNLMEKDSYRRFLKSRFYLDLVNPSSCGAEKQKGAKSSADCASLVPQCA
MrgX1 allo act = human MrgX1 positive allosteric modulation, primary screen. actives 0.63% (n = 310,000). B-score at 10 µM. MrgX1-HEK293, Fluo-4 calcium flux, FDSS; hits give high values;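 active = plate-corrected calcium response at least 3 library SD above typical, normal starting fluorescence, not activating the receptor alone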;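 note: compound read alongside a low EC10 to EC30 dose of BAM8-22 agonist; peak minus trough fluorescence over baseline measured at the second addition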
MrgX1 ant reconf = human MrgX1 receptor antagonism, re-confirmation screen; shares compounds with MrgX1 antag; remaining BAM8-22 calcium response % of control (hits give low values), % at 10 µM; MrgX1-HEK293, BAM8-22 calcium flux, Fluo-4; hits give low values; actives 19% (n = 2,300);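 active = remaining agonist calcium response no higher than 100% minus 3 SD of agonist-only control wells, with starting fluorescence near control levels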;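 note: agonist BAM8-22 given at a near maximal EC90 to ECmax level; peak minus minimum fluorescence divided by baseline after agonist addition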
HEK293 Ca flux = activity in parental HEK293 cells lacking MrgX1; shares compounds with MrgX1 antag; Fluo-4 calcium fluorescence, FDSS; fluorescence ratio F(max-min)/F0 at 10 µM; actives 2% (n = 4,000);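 active = duplicate-averaged calcium fluorescence ratio at least three times the standard deviation of buffer wells, a nonspecific response in parental cells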
HEK293 Ca counter = MrgX1 allosteric activator counter-screen hit in parental HEK293 cells; actives 0.4% (n = 4,000); AID 624114; fluorescence ratio F(max-min)/F0 at 10 µM; parental HEK293 calcium flux, Fluo-4 fluorescence ratio; hits give high values; shares compounds with MrgX1 antag;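 active = calcium fluorescence ratio, averaged over duplicates, at least 3 SD of the buffer-well ratio, meaning a nonspecific response in receptor-free cells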;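 note: untransfected parental HEK293 lacking MrgX1 used as counterscreen for MrgX1 allosteric activators; fluorescence change taken during the second addition on a kinetic imager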
HEK293 Ca cntr2 = MrgX1 activator counter-screen hit in parental HEK293 cells | AID 624115 | Fluo-4 calcium fluorescence (FDSS); hits give high values | fluorescence ratio F(max-min)/F0 at 10 µM | shares compounds with MrgX1 antag | actives 8.7% (n = 4,000);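 active = calcium fluorescence ratio at least three times the spread of buffer wells, meaning a non-specific response in parental cells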
Numbers without * were called inactive; i = inactive; x = no result shown.

SMILES	MrgX1 ag	RGS4 pot	MrgX1 antag	RGS4 inh	MrgX1 allo act	MrgX1 ant reconf	HEK293 Ca flux	HEK293 Ca counter	HEK293 Ca cntr2
COc1ccc(S(=O)(=O)Nc2ccccc2C(=O)Nc2nc(-c3ccc(F)cc3)cs2)cc1OC	i	i	-8.71*	i	i	i	i	i	i
NC(=S)N/N=C/c1ccc(C23CC4CC(CC(C4)C2)C3)cc1	i	i	i	i	i	x	x	x	x
CCc1nnc(NC(=O)CSc2nc3cccnc3n2Cc2ccccc2)s1	i	i	-5.85*	i	i	i	i	i	i
CCCSc1nnc(NC(=O)Nc2ccc(F)cc2)s1	i	i	-5.65*	i	i	70.9%*	i	i	i
Cc1ccc2c(c1)nnn2C1CCN(S(=O)(=O)c2ccc(C(=O)N(C)C)cc2)CC1	i	i	-7.04*	i	i	i	i	i	i
O=Cc1ccc(OC2OCCOC2Oc2ccc(C=O)cc2)cc1 (stereo unspecified)	i	i	i	i	i	x	x	x	x
Cc1ccc(S(=O)(=O)N(CC(=O)Nc2ccccc2C(=O)O)c2cccc(Cl)c2C)cc1	i	i	-7.07*	i	i	i	i	i	i
Oc1ccccc1NCC(O)Cn1ccc2ccccc21 (stereo unspecified)	i	i	-5.3*	i	i	i	i	i	i
COc1ccc(CNC(=O)C2CCN(c3nnc(N4CCCC4=O)s3)CC2)cc1	i	i	-5.28*	i	i	i	i	i	i
CCCC1=NN2C(=N)/C(=C\c3cc(C)n(Cc4ccccc4)c3C)C(=O)N=C2S1	i	i	i	i	i	x	x	x	x
Cc1cccc(Oc2nc(CN3CCOCC3)nc3sc4c(c23)CCCC4)c1	i	i	i	i	i	x	x	x	x
O=C(CN(c1ccccn1)S(=O)(=O)c1ccc(F)cc1)Nc1ccc(F)cc1F	i	i	-5.65*	i	i	i	i	i	i
COc1ccc(C)cc1N(CC(=O)Nc1ccc(S(=O)(=O)N2CCOCC2)cc1)S(C)(=O)=O	i	i	-5.22*	i	i	i	i	i	i
O=C(Nc1ccc2c(c1)CCC2)C1CCN(c2c3c(nc4ncnn24)CCC3)CC1	i	i	i	i	i	x	x	x	x
COc1ccc(C(C(=O)NC2CCCC2)N(CCCO)C(=O)c2snc(C(N)=O)c2N)cc1 (stereo unspecified)	i	i	i	i	i	x	x	x	x
CC(=O)NC1CC2CCCC(C1)N2S(=O)(=O)c1ccccc1 (stereo unspecified)	i	i	-8.79*	i	i	i	i	i	i
CN(C(=O)Cn1nnc(-c2ccccc2)n1)C1CCS(=O)(=O)C1 (stereo unspecified)	i	i	i	i	i	x	x	x	x
CCC(CC)C(=O)Nc1cccc(C(=O)Nc2ccc3c(c2)OCO3)c1	i	i	-6*	i	i	i	i	i	i
COc1ccc(C)cc1S(=O)(=O)N(CC(=O)N1CCCC1)c1ccc(C)cc1	i	i	i	i	i	x	x	x	x
O=C(NCCOc1ccc(F)cc1)C1CCC(=O)N(CC2CCCCC2)C1 (stereo unspecified)	i	i	i	i	i	x	x	x	x
CC(C)N(Cc1ccccc1)C(=O)C1CCN(c2ncnc3c2nc2n3CCCCC2)CC1	i	i	-4.76*	i	i	i	i	i	56.8*
N=C1C(c2nc3ccccc3s2)=C(O)CN1Cc1ccco1	i	i	i	i	i	x	x	x	x
O=C1C(=O)N(Cc2cccnc2)C(c2ccccn2)/C1=C(/O)c1ccc(F)cc1 (stereo unspecified)	i	i	-5.13*	i	i	i	i	i	i
CN(C)S(=O)(=O)c1ccc(NC(=O)C2CC(=O)N(Cc3ccccc3Cl)C2)cc1 (stereo unspecified)	i	i	i	i	i	x	x	x	x
O=C1[C@H]2[C@@H](/C=C/c3ccccc3)N3C(=O)CN(Cc4ccccn4)C(=O)[C@@]3(Cc3ccccc3)[C@H]2C(=O)N1c1ccccc1	i	i	i	i	i	x	x	x	x
SMILES	MrgX1 ag	RGS4 pot	MrgX1 antag	RGS4 inh	MrgX1 allo act	MrgX1 ant reconf	HEK293 Ca flux	HEK293 Ca counter	HEK293 Ca cntr2
CC1C(=O)NN=C1C(=O)N/N=C/c1cccs1 (stereo unspecified)	i	i	-11.3*	i	i	i	i	i	i
COc1cc(OC)cc(C(=O)NCC2CCCN(Cc3cccc(C(C)=O)c3)C2)c1 (stereo unspecified)	i	i	i	i	i	x	x	x	x
CCOC(=O)Cn1c(=O)cc(C)c2ccccc21	i	i	-8.48*	i	i	i	i	i	i
COc1ccc(NC(=O)CN(Cc2ccccc2)S(C)(=O)=O)c(OC)c1	i	i	i	i	i	x	x	x	x
CC(OC(=O)c1ccncc1)C(=O)NC1CCCC1 (stereo unspecified)	i	i	-10.1*	i	i	i	i	i	i
COc1ccc(-c2cc(C(=O)N3CCCCCC3)c3ccccc3n2)c(OC)c1	i	i	i	i	i	x	x	x	x
Cc1cc(C)n2c(SCC(=O)Nc3ccc(F)cc3F)nnc2n1	i	i	i	i	i	x	x	x	x
CCCc1nc2ccccc2c(=O)n1CC(=O)c1ccccc1	i	i	-5.77*	i	i	i	i	i	i
CCc1nnc(NS(=O)(=O)c2ccc(NC(=O)c3ccccc3O)cc2)s1	i	i	i	i	i	x	x	x	x
COc1c2c(nc3ccccc13)OC(C(C)(O)COC(C)=O)C2 (stereo unspecified)	i	i	-6.51*	i	i	i	i	i	i
Cc1ccccc1C(=O)Oc1ccc(Br)cc1C(=S)N1CCCC1	i	i	-9.41*	i	i	i	i	i	i
COc1ccc(-c2nc3c(c4nnc(SC(C)C(=O)Nc5ccccc5)n24)COC(C)(C)C3)cc1 (stereo unspecified)	i	i	-6.54*	i	i	i	i	i	i
Cc1nc(-c2ccc(S(=O)(=O)N3CCN(C4c5ccccc5-c5ccccc54)CC3)s2)cs1	i	i	-5.3*	i	i	i	i	i	i
Cc1cc(NC(=O)CSc2nccn2C)no1	i	i	i	i	i	x	x	x	x
COc1ccccc1CNC(=O)C1CCC1	i	i	-7.9*	i	i	82.1%*	i	i	i

High-throughput results: PubChem BioAssay, Johns Hopkins Ion Channel Center
